Measured values: ChEMBL document CHEMBL4513216, “Probing the Open Global Health Chemical Diversity Library for Multistage-Active Starting Points for Next-Generation Antimalarials” (ACS Infect Dis, 2020)

Assay: Toxicity liver stage against HepG2, at 10uM
Format: cell-based
Design: test concentration 10 uM, cell line HepG2-A16-CD81EGFP
Conditions: human, HepG2-A16-CD81EGFP cells; read-out: INHIBITION
Summary of the method: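 Uninfected HepG2-A16-CD81EGFP cells, 3 × 10^3 per well, 1536-well, plated on prespotted compound at 10 μM final, parasite-free screening media added to match infected plates; puromycin 10 μM positive, DMSO 0.5% negative; run in parallel with 48 h PbLuc assay at 37 °C, 5% CO2; viability by CellTiter-Glo luminescence, normalized to controls.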

Row | SMILES | cytotoxicity at 10 µM [%]
1 | O=C(NCC(F)(F)F)C(c1cccnc1)N1CCCC1 (stereo not drawn) | 2.26
2 | CCn1ncc(CNC(=O)c2cn(CCC3CCCCN3)nn2)c1C (stereo not drawn) | 2.72
3 | CCN(C)C(=O)c1cc(-c2ccn(C(C)C)n2)n2ccccc12 | -4.35
4 | Cc1cnc(N2CC(C(=O)N3CCOCC3)C3(CCOCC3)C2)nc1 (stereo not drawn) | 4.47
5 | Cc1ccc(NC(=O)NC(C)C(=O)N2CCS(=O)(=O)CC2)cc1 (stereo not drawn) | -5.1
6 | Cc1ccc(N2C[C@H](C(=O)NCC3CC3)[C@@H]3CCO[C@@H]3C2)nn1 | -67.6
7 | Cc1cccc(CN2C[C@H](NS(C)(=O)=O)[C@@H]3OCCC[C@@H]32)n1 | -0.179
8 | Cc1occc1C(=O)NCC(=O)N(C)CCCOc1ccc(F)cc1 | -41.9
9 | Cn1cc(NC(=O)N2CCC(Cc3ccccc3)CC2)ccc1=O | 1.07
10 | CS(=O)(=O)c1ccc(Cl)c(NC(=O)NCCC2=CCCCC2)c1 | 0.0793
11 | O=S(=O)(c1cccs1)N1CC[C@H]2[C@H]1CCN2CC1CC1 | 2.94
12 | CC(C(=O)N1CCc2ccccc21)N1CCc2cncnc2C1 (stereo not drawn) | 0.693
13 | Cc1ccc(N2CCCC(NCc3ccc(-n4ccnc4)cc3)C2)nn1 (stereo not drawn) | -8.44
14 | COCC(=O)N1CCC2(CCN(c3cnn(C)c3)C2=O)C1 (stereo not drawn) | 0.486
15 | COc1ccc(N(C)C(=O)c2ccc(Cl)c(S(C)(=O)=O)c2)cn1 | -11.2
16 | Cn1cc(Cl)cc1C(=O)N1CCC2(CCCN(CC3CCC3)C2=O)C1 (stereo not drawn) | 0.407
17 | O=S(=O)(Cc1ccc(F)cc1)N1CCN(CC(O)C2CC2)CC1 (stereo not drawn) | 4.77
18 | COc1nc(C)ccc1CNc1cc(N2CCCC2CO)ncn1 (stereo not drawn) | -8.02
19 | CCCS(=O)(=O)CC(=O)N1CCN(CC2CC2)c2ccccc21 | -7.44
20 | NCC1Cc2cccc(-c3nccc(N4CCC(O)CC4)n3)c2O1 (stereo not drawn) | -14.9
21 | Cc1cc(O)cc(=O)n1CCCC(=O)Nc1n[nH]c2ccccc12 | -10.6
22 | O=C(O)C1(n2ccc(-c3ccco3)n2)CCN(Cc2cccs2)CC1 | -125

Row | SMILES | cytotoxicity at 10 µM [%]
23 | O=C1CCCCCN1CCC(=O)N1CCCC(c2ccn[nH]2)C1 (stereo not drawn) | 9.01
24 | CC(C)(C)CN1CCC[C@H]1c1nc(-c2cncnc2N)no1 | -3.66
25 | FC(F)(F)c1c[nH]c(C2CCN(c3ncccn3)CC2)n1 | -5.1
26 | O=C(Nc1cc(F)ccc1OCC1CCCO1)c1ccc(O)nc1 (stereo not drawn) | -2.91
27 | NC(=O)C1CCN(Cc2ccc(S(=O)(=O)N3CCCC3)o2)CC1 | 1.04
28 | CN(Cc1nc(C2CC2)no1)C1CCCN(c2cccnn2)C1 (stereo not drawn) | -6.62
29 | CCOC(=O)NC1CCCN(Cc2ccc(-n3cncn3)c(C)c2)C1 (stereo not drawn) | 2.12
30 | CCc1cnc(N2C[C@@H]3C[C@H](C(=O)NC)[C@H](C2)O3)nc1 | 9.76
31 | COc1cc2cc(C(=O)NCCC(=O)O)n(C)c2c(OC)c1OC | 4.76
32 | O=C(NCC(O)c1ccsc1)Nc1cccs1 (stereo not drawn) | -8.29
33 | O=C(NCc1ccccc1OCC1CC1)C1CCOC1 (stereo not drawn) | 4.94
34 | CCNc1ccnc(NCC2CNCCO2)n1 (stereo not drawn) | 3.71
35 | COCCCNC(=O)Nc1ncc(-c2cccc(OC)c2)n1CCOC | 18.6
36 | Cc1occc1C(=O)N1CCC2(CCC(C(=O)NCC3CC3)O2)CC1 (stereo not drawn) | 9.53
37 | COCCN1Cc2ccccc2C2(CCN(S(C)(=O)=O)CC2)C1 | 0.121
38 | CS(=O)(=O)N1CC[C@@H]2[C@@H](CCC(=O)N2CCC2=CCCCC2)C1 | -5.64
39 | Cc1ccc(NC2(C(=O)NC(C)c3ncn[nH]3)CCCC2)cc1 (stereo not drawn) | 0.317
40 | CCN(CC)c1ccc(CNC(=O)C2(C)CCOCC2)cc1F | -4.08
41 | CCn1ncc(S(=O)(=O)N[C@@H]2CC[C@@H](n3ccnc3)[C@@H]2O)c1C | -3.4
42 | Cc1noc(C)c1CN1C[C@@H]2CN(C(=O)c3cnccn3)C[C@@H]2C1 | -1.86
43 | Cc1nn(C)cc1-c1cc(C(F)(F)F)n(CCCN)n1 | -6.25
44 | c1cnc(N2CCO[C@H]3CN(CC4CCC4)C[C@H]32)cn1 | -102

Row | SMILES | cytotoxicity at 10 µM [%]
45 | CN(C)C(C(=O)N1CC(c2ccccn2)C1)c1ccc2c(c1)OCO2 (stereo not drawn) | 10.6
46 | COc1c(CNCc2ccccc2CN2CCOCC2)c(C)nn1C | -0.686
47 | C[C@@H](NC(=O)c1ccc(Cl)cc1)c1onc(-c2cccnc2)c1C(=O)O | -1.6
48 | Cc1ccc(C(=O)NCc2ccc(N(C)C)cc2)cn1 | -6.23
49 | Cc1[nH]ncc1CCCNC(=O)Nc1ccc(C#N)cc1 | 1.8
50 | Cc1ccccc1CN1C[C@@H](C(=O)N2CCCCO2)C[C@H]2OCC[C@H]21 | -68.5
51 | Cc1ccc(C(=O)N2C[C@H](OCc3cccnc3)[C@H]3COC[C@H]32)cn1 | -1.52
52 | CC(NC(=O)Nc1cccnc1N1CCOCC1)c1ccccc1 (stereo not drawn) | 2.83
53 | Cc1nc(CN(C)S(=O)(=O)c2ccc(F)cc2Br)no1 | -6.26
54 | CCc1ccccc1OCCCN(C)C(=O)C1CCCN1C(N)=O (stereo not drawn) | 0.369
55 | O=C(CSCC1CC1)N1CCc2[nH]nc(COc3ccccc3)c2C1 | -7.01
56 | Cc1ccc(C(=O)N(C)CC(=O)Nc2cccc(C)n2)cn1 | -21.2
57 | CCn1nc2c(cc1=O)CN(CC(=O)Nc1cc(C)no1)CC2 | -5.22
58 | CC(=O)N1CCC(NC2(Cc3cc(CC(C)C)on3)COC2)CC1 | 2.8
59 | Cc1cc(C(=O)NC2CCc3c(ccc(=O)n3CC3CC3)C2)no1 (stereo not drawn) | 2.62
60 | Nc1nc2c(c(NC(=O)Nc3ccc(Cl)c(Cl)c3)n1)CCCC2 | -6.92
61 | CC(C)(C)c1cnc(CN2CCC(CN3CCOCC3)CC2)o1 | 3.63
62 | COc1ccc(-c2noc([C@@H](C)NC(=O)NC(C)(C)C)c2C(=O)O)cc1 | -1.63
63 | Cc1noc([C@@]23CCO[C@@H]2CCN(C(=O)c2ccsc2)C3)n1 | 9.1
64 | CC(C)(C)n1cc(C2=CCN(CCN3CCCCCC3)CC2)cn1 | -0.481
65 | CN(C)C(=O)CN1CCCC1c1nc(N)ncc1-c1ccc(F)cc1 (stereo not drawn) | -8.94
66 | O=C1CCCN1CC1CN(CC2CCOCC2)Cc2nccn2C1 (stereo not drawn) | 1.65

Row | SMILES | cytotoxicity at 10 µM [%]
67 | CCc1noc(C(C)N(C)CC(=O)Nc2ccc(C)cc2)n1 (stereo not drawn) | -6.42
68 | O=C(O)[C@]12CCCN(Cc3nccs3)[C@@H]1CCN(c1cnccn1)C2 | -0.911
69 | Cc1cccc(C)c1OCCCN1CCN(CC2CCCO2)CC1 (stereo not drawn) | 9.09
70 | CCN(CC)CCNC(=O)c1cnc(C(C)(C)C)s1 | -8.94
71 | Cc1nonc1C1CCCN1C(=O)c1cc2n(n1)CCCN(C(C)C)C2 (stereo not drawn) | -10
72 | Cn1cnnc1C1CCCN(C(=O)NCCNc2ccccn2)C1 (stereo not drawn) | 2.21
73 | Cc1cnn(CC2CCCCN2C(=O)c2ccc3c(c2)COC3)c1 (stereo not drawn) | -24.7
74 | CN(Cc1cc2n(n1)CCCNC2)Cc1ccno1 | 2.57
75 | COc1cc(NC(=O)NCc2ccccn2)cc(OC)c1 | -4.13
76 | CCc1ncnc2c1CCN(S(=O)(=O)CC)CC2 | -105
77 | Cc1nc(CN2CC[C@@H](OCC3CC3)[C@@H]2Cc2cccnc2)cs1 | -4.38
78 | CC(C(=O)NC1CC1)n1nc(-c2cccs2)cc(N)c1=O (stereo not drawn) | 10.9
79 | c1cc(CN2CC[C@@H]3CN(c4cncnc4)C[C@@H]3C2)ccn1 | -116
80 | N#Cc1cccnc1N1CCC(c2nc(C(F)(F)F)c[nH]2)CC1 | 2.74
81 | CC(C)NC(=O)CCNC(=O)Nc1cnn(-c2ccccc2F)c1 | 1.21
82 | CC(=O)Nc1nc(C2CCN(C(C)=O)CC2)cs1 | 4.3
83 | O=C1O[C@@H]2CN(c3ccc(Cl)cn3)C[C@@H]2N1CCc1ccc(F)cc1 | -2.77
84 | COc1ccc2c(c1)OCC(CNc1cc(N)nc(SC)n1)C2 (stereo not drawn) | 34.4
85 | Cc1nc(C(=O)N2CCCC2c2noc(C)n2)c[nH]1 (stereo not drawn) | -4.95
86 | CCCN1C[C@@H]2CC[C@H]1CN(C(=O)Cn1c(C)cc(C)nc1=O)C2 | -4.57
87 | Cc1ccc(NC2CCN(C(=O)c3cnn(C(C)(C)C)c3)CC2)nn1 | -0.939
88 | O=C(O)c1cccnc1CN1CCOc2ccccc2C1 | 7.66

Row | SMILES | cytotoxicity at 10 µM [%]
89 | CCN(C)CC1CCN(C(=O)Nc2ccc(C)cc2)C1 (stereo not drawn) | 2.89
90 | CC1CS(=O)(=O)CCN1Cc1ccccc1OCC(F)(F)F (stereo not drawn) | -4.86
91 | CN(C)C(=O)CC1CC2(CCN(C(=O)N(C)C)CC2)Oc2ccccc21 (stereo not drawn) | -11.5
92 | CCc1[nH]ncc1C(=O)N1CCCC(n2cccn2)C1 (stereo not drawn) | 4.62
93 | CN1CCN(Cc2cccnc2)C2(CCN(Cc3ccoc3)C2)C1=O (stereo not drawn) | -2.4
94 | CC(C)Nc1ncnc2c1CCN(C(=O)CC1CCCC1)CC2 | -81.5
95 | Cc1cc(=O)n(CC(=O)Nc2cccc(Cl)c2)nc1C | -6.84
96 | CC(C)COc1cncc(NCc2nnc3ccccn23)n1 | 13.1
97 | O[C@@H]1C[C@@H](c2nc(-c3ccccc3)no2)N(C2CCOCC2)C1 | -1.83
98 | COc1cc(C(=O)NS(=O)(=O)c2cncc(Br)c2)cc(Cl)c1OC | -2.21
99 | Cn1ccc(C(=O)N2CCN(CCc3ccccc3)CC2)cc1=O | 5.8
100 | CC(C)c1nnc2n1CCN(Cc1csc(-c3cnn(C)c3)n1)C2 | -2.17
101 | O=C(c1ccncc1)N1CCc2[nH]nc(Nc3ccccc3)c2C1 | 3.13
102 | CCOc1ccc2[nH]c(=O)c(CN3CCC(N4CCCC4)CC3)cc2c1 | -7.83
103 | Cn1nccc1CN1CCOC(c2cccc(Nc3ccccn3)n2)C1 (stereo not drawn) | 23.9
104 | CC(C)c1nc(CN2CCC(CO)CC2)cs1 | -20.1
105 | O=C(C1CCCC1)N1C[C@@H]2CCNC[C@@H]21 | -0.155
106 | Cc1cnn(CC2CCCN2CC(=O)NCc2ccccn2)c1 (stereo not drawn) | -5
107 | Cc1nc2[nH]cnc(NCCCN3CCOCC3)c-2n1 | -13.3
108 | NC(=O)c1ccc(CNC2CCCSC2)cc1 (stereo not drawn) | -9.44
